This note sets out measurements from ChEMBL document CHEMBL1777685, “Biological evaluation of novel benzisoxazole derivatives as PPARδ agonists” (Bioorg Med Chem, 2011).

Activity calls are given as the source filed them. No cut-off for these calls is given here. Bounds are passed on as bounds.

Experiment [1] has as its target T1, Peroxisome proliferator-activated receptor alpha (Homo sapiens, UniProt Q07869).
T1 sequence (Q07869 whole entry): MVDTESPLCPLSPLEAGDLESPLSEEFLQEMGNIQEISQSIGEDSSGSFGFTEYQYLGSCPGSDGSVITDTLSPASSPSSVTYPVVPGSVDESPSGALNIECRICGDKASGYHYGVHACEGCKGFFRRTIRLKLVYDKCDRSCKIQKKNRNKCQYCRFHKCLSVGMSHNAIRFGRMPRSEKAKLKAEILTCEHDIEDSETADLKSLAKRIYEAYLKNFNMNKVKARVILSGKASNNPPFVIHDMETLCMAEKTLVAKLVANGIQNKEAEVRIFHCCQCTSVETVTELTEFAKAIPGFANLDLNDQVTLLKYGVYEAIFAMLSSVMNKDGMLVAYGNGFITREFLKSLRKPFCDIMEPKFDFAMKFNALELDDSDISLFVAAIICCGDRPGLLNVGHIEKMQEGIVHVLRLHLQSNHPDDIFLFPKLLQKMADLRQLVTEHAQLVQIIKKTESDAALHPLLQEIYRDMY
As to the kind of experiment: Agonist activity at human PPARalpha-LBD expressed in CV1 cells co-transfected with Gal4 after 40 hrs by luciferase based transactivation assay. It counts as functional, cell-based, CV-1.

Experiment [2] deals with T2, Peroxisome proliferator-activated receptor delta (Homo sapiens, UniProt Q03181).
T2 sequence (Q03181 whole entry): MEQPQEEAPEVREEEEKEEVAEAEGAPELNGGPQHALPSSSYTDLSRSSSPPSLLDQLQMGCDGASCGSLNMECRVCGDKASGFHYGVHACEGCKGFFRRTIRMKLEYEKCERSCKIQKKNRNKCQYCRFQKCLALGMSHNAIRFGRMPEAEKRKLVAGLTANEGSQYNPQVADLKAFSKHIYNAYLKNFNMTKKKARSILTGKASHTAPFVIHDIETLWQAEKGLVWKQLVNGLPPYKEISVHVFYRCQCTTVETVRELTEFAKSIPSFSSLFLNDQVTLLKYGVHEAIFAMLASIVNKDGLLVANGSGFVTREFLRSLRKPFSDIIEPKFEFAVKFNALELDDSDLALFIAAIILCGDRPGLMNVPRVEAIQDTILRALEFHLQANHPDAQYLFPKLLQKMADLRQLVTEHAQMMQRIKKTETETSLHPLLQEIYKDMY
As to the kind of experiment: Agonist activity at human PPARdelta-LBD expressed in CV1 cells co-transfected with Gal4 after 40 hrs by luciferase based transactivation assay. It counts as functional, cell-based, CV-1.

Experiment [3] addresses T3, Peroxisome proliferator-activated receptor gamma (Homo sapiens, UniProt P37231).
T3 sequence (P37231 whole entry): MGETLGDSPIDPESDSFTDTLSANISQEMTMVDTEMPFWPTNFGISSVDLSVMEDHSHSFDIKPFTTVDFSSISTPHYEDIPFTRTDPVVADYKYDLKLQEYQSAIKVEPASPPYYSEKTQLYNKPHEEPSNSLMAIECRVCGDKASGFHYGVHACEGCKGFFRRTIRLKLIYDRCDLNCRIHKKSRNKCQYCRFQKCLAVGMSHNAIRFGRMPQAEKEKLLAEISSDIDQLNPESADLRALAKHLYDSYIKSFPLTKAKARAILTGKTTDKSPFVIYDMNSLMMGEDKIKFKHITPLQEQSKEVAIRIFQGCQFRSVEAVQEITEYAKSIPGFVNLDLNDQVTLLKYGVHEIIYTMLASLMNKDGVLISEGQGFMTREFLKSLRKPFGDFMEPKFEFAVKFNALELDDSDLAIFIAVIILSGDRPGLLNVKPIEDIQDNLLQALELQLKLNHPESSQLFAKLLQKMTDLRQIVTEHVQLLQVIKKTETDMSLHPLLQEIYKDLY
It counts as functional, cell-based, CV-1.

The species entered for experiment [4] is Rattus norvegicus. As to the kind of experiment: Induction of oligodendrocyte precursor cell differentiation isolated from Wistar rat fetal brain cortex at 0.03 uM after 3 days by anti O1-antibody immunostaining method. The format is functional.
Experiment [5] is filed under the species Rattus norvegicus. The experiment in a line: Induction of oligodendrocyte precursor cell differentiation isolated from Wistar rat fetal brain cortex at 0.01 uM after 3 days by anti O1-antibody immunostaining method. It counts as functional. Put shortly: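 Primary mixed cultures from fetal Wistar rat cortex, with OPCs enriched on a Percoll gradient. Cells seeded at 1 × 10⁴/cover glass and cultured 4 days at 37 °C, 5% CO₂, then exposed to compound in DMSO (0.01% final) for 3 days; vehicle control 0.01% DMSO. Anti-O1 immunostaining, random images; stained area measured and given relative to control mean (100%).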

For experiment [6], the species on record is Rattus norvegicus. The experiment in a line: Induction of oligodendrocyte precursor cell differentiation isolated from Wistar rat fetal brain cortex at 0.1 uM after 3 days by anti O1-antibody immunostaining method. The format is functional.

Take `Cc1oc(-c2ccccc2)nc1CCc1noc2cc(OC(C)(C)C(=O)O)ccc12`: the values for the EC50 in experiment [1], in experiment [2] and in experiment [3] were 12.9 µM, 14.9 µM and 20.8 µM, respectively.
For `CCCc1oc(-c2ccccc2)nc1CCc1noc2cc(OC(C)(C)C(=O)O)ccc12` the same measures were 13.2 µM, 9.8 µM and 19.1 µM.
Taken in the same sequence, the figures for `CCc1oc(-c2ccccc2)nc1CCc1noc2cc(OC(C)(C)C(=O)O)ccc12` were 14.7 µM, 6.7 µM and 25.1 µM.
Taken in the same sequence, the figures for `CC(C)(Oc1ccc2c(CCc3nc(-c4ccccc4Cl)oc3C(C)(C)C)noc2c1)C(=O)O` were over 10 µM, over 10 µM and over 10 µM.
On to `CC(C)c1oc(-c2c(Cl)cccc2Cl)nc1CCc1noc2cc(OC(C)(C)C(=O)O)ccc12`, for which the EC50 in experiment [1], in experiment [2] and in experiment [3] was over 10 µM in each case.
`CCCCc1ccc(-c2nc(CCc3noc4cc(OC(C)(C)C(=O)O)ccc34)c(C(C)C)o2)cc1`: the EC50 was 3.3 µM in experiment [1], 0.7 µM in experiment [2] and 2.6 µM in experiment [3].
For `CC(C)c1oc(-c2ccc(C(C)(C)C)cc2)nc1CCc1noc2cc(OC(C)(C)C(=O)O)ccc12` the same measures were 2.9 µM, 1.2 µM and 1 µM.
Taken in the same sequence, the figures for `CC(C)c1oc(-c2ccc(Cl)cc2Cl)nc1CCc1noc2cc(OC(C)(C)C(=O)O)ccc12` were 8.6 µM, 0.1 µM and 26.3 µM.
Consider `Cc1cc2c(CCc3sc(-c4ccc(C(F)(F)F)cc4)nc3C(C)C)noc2cc1OC(C)(C)C(=O)O`, for which the outcome in experiment [4], in experiment [5] and in experiment [6] was Active. The EC50 was found to be 0.2 µM in experiment [1], 0.011 µM in experiment [2] and 0.91 µM in experiment [3].
In the case of `CC(C)c1oc(-c2ccccc2Cl)nc1CCc1noc2cc(OC(C)(C)C(=O)O)ccc12`, the figures for the EC50 in experiment [1], in experiment [2] and in experiment [3] were 34.1 µM, 1.3 µM and 31.1 µM, respectively.
Taken in the same sequence, the figures for `CC(C)c1oc(-c2ccccc2O)nc1CCc1noc2cc(OC(C)(C)C(=O)O)ccc12` were 10.4 µM, 0.9 µM and 14.6 µM.
For `CC(C)c1nc(-c2ccc(C(F)(F)F)cc2)sc1CCc1noc2cc(OC(C)(C)C(=O)O)ccc12` the same measures were 0.83 µM, 0.021 µM and 5.1 µM.
Taken in the same sequence, the figures for `CCCc1oc(-c2ccccc2Cl)nc1CCc1noc2cc(OC(C)(C)C(=O)O)ccc12` were 13.9 µM, 5.4 µM and 26.4 µM.
For the compound `Cc1cc2c(CCc3nc(-c4ccc(Cl)cc4Cl)oc3C(C)C)noc2cc1OCC(=O)O`, in experiment [6], the result was Active.
With `COc1ccc(CC2SC(=O)NC2=O)cc1C(=O)NCc1ccc(C(F)(F)F)cc1` (centres undefined), the concentration giving a half-maximal response (EC50) in experiment [2] was over 10 µM. Further, the outcome in experiment [6] was inactive.
With `CCCCCCc1oc(-c2ccccc2Cl)nc1CCc1noc2cc(OC(C)(C)C(=O)O)ccc12`, the EC50 in experiment [1] stood at 2.3 µM; in experiment [2], 2 µM; in experiment [3], 5.9 µM.
For `Cc1cc(SCc2sc(-c3ccc(C(F)(F)F)cc3)nc2C)ccc1OCC(=O)O`, the outcome in experiment [4], in experiment [5] and in experiment [6] was Active.
As for `CC(C)c1oc(-c2ccccc2C(F)(F)F)nc1CCc1noc2cc(OC(C)(C)C(=O)O)ccc12`, the half-maximal effective concentration (EC50) in experiment [1], in experiment [2] and in experiment [3] was over 10 µM in each case.

Broadly, the EC50 is the midpoint of the concentration-response curve.
